A short description of data set [1]: Antioxidant activity assessed as ABTS free radical scavenging activity after 6 mins by ABTS free radical decolorization assay relative to Trolox. The arrangement: concentration or dose not given beside the values. The format is physicochemical. The following applies: 0.1 h. A digest of the protocol: (§1)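 ABTS•+ generated by mixing 7 mM ABTS with 2.45 mM potassium persulfate (1:1) and holding 12–18 h in the dark at room temperature. It was then diluted in EtOH to A734 0.70 ± 0.02. 100 μL ethanolic compound was added to 2 mL of radical solution, and A734 read after 6 min against an EtOH control. % inhibition = [(A0−A1)/A0]×100, done in triplicate; Trolox served as standard.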

Data set [2] is described as follows: Antiinflammatory activity against human THP1 cells assessed as inhibition of LPS-induced TNFalpha production pretreated for 1 hr before LPS challenge at 10 uM measured after 24 hrs by ELISA. The format is functional, THP-1. Also noted: scale not given: the % may be the effect or the level left. In a few lines: (§2)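 THP-1 cells (RPMI 1640, 10% FBS) differentiated to macrophages with PMA 0.2 μM final for 3 days, washed with cold PBS, then pre-incubated 1 h with compound diluted from DMSO stocks (0.1% DMSO). Stimulated with LPS at 1 μg/mL final. Supernatants taken after 24 h and TNF-α measured by ELISA. Dexamethasone 1 μM as positive control; an unstimulated control was included. Values are mean ± SE of four determinations.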
In general terms: In an ELISA, binding on a coated surface is turned into a signal by an enzyme label.

Data set [3] is described as follows: Cytotoxicity against human THP1 cells assessed as cell viability at 5 to 10 uM after 48 hrs by SRB assay. Type of data set: cell-based. To be noted: thp-1, 48 h. On the technique in general: Sulforhodamine B stains cellular protein and so reports cell mass.
Data set [4] is described as follows: Antiinflammatory activity against human THP1 cells assessed as inhibition of LPS-induced TNFalpha production pretreated for 1 hr before LPS challenge at 8 uM measured after 24 hrs by ELISA. Type of data set: functional, THP-1. Also noted: scale not given: the % may be the effect or the level left. In a few lines: as §2
Data set [5] in a line: Antiinflammatory activity against human THP1 cells assessed as inhibition of LPS-induced TNFalpha production pretreated for 1 hr before LPS challenge at 5 uM measured after 24 hrs by ELISA. Type of data set: functional, THP-1. Also noted: scale not given: the % may be the effect or the level left. In a few lines: as §2
A short description of data set [6]: Antioxidant activity assessed as ABTS free radical scavenging activity after 6 mins by ABTS free radical decolorization assay. The format is physicochemical. In a few lines:
as §1

These results are taken from ChEMBL document CHEMBL3804757, “Cystoseira usneoides: A Brown Alga Rich in Antioxidant and Anti-inflammatory Meroditerpenoids” (J Nat Prod, 2016).

As usually defined, the EC50 is the concentration needed to bring the measured effect to its halfway point.

Structures are written as SMILES.

Regarding `C/C(=C/C(=O)C/C(C)=C/Cc1cc(O)cc(C)c1O)CCCC(C)(O)C(=O)/C=C/C(C)(C)O` (stereo not drawn), the Activity in data set [1] is reported as 81%; in data set [2], 81%; in data set [3], “Non-toxic”.
Regarding `C/C(=C\C(=O)C/C(C)=C/Cc1cc(O)cc(C)c1O)CCCC(C)(O)C(=O)/C=C/C(C)(C)O` (stereo not drawn), the figures for the Activity in data set [1], in data set [2] and in data set [3] were 87%, 69% and “Non-toxic”, respectively.
`COc1c(C)cc(O)cc1C/C=C(\C)CC(=O)/C=C(\C)C(O)CCC(C)(O)C(=O)/C=C/C(C)(C)O` (stereo not drawn): the Activity is 62% in data set [1], 79% in data set [4] and “Non-toxic” in data set [3].
For the compound `COc1c(C)cc(O)cc1C/C=C(\C)CC(=O)/C=C(/C)CC/C=C(\C)CCC(O)C(C)(C)O` (stereo not drawn), the Activity in data set [1] is given as 62%; in data set [5], 59%; in data set [3], “Non-toxic”.
`COc1c(C)cc(O)cc1C/C=C(\C)CC(=O)/C=C(\C)CCC[C@@]1(C)O[C@@H](C(C)(C)O)CC1=O`: the Activity in data set [1] amounted to 37%.
Take `C/C(=C/C(=O)C/C(C)=C/Cc1cc(O)cc(C)c1O)CCCC(C)C(=O)/C=C/C(C)(C)O` (stereo not drawn): the Activity is given as 77% in data set [1], 21% in data set [2] and “Non-toxic” in data set [3].
Take `COc1c(C)cc(O)cc1C/C=C(\C)CC(=O)/C=C(/C)CCC[C@@]1(C)O[C@H](C(C)(C)O)C[C@H]1O`: the Activity is recorded as 62% in data set [1], 21% in data set [4] and “Non-toxic” in data set [3].
`COc1c(C)cc(O)cc1C/C=C(\C)CC(=O)/C=C(/C)CCC[C@@]1(C)O[C@@H](C(C)(C)O)CC1=O`: the Activity in data set [1] is 62%.
With `COc1c(C)cc(O)cc1C/C=C(\C)CC(=O)/C=C(/C)CCCC(C)C(=O)CC(O)C(C)(C)O` (stereo not drawn), the Activity in data set [1] was 37%; in data set [4] it was 21%; in data set [3], “Non-toxic”.
Turning to `Cc1c(C)c2c(c(C)c1O)CCC(C)(C(=O)O)O2` (stereo not drawn) [TROLOX], the 50% effective concentration (EC50) in data set [6] turned out to be 12 µM.
`C/C(=C\C(=O)C/C(C)=C/Cc1cc(O)cc(C)c1O)CCCC(C)C(=O)/C=C/C(C)(C)O` (stereo not drawn): the Activity in data set [1] is 77%; in data set [5], 53%; in data set [3], “Non-toxic”.
Take `COc1c(C)cc(O)cc1C/C=C(\C)CC(=O)/C=C(\C)CC/C=C(\C)CCC(O)C(C)(C)O` (stereo not drawn): the Activity is 37% in data set [1], 21% in data set [2] and “Non-toxic” in data set [3].
As to `COc1c(C)cc(O)cc1C/C=C(\C)CC(=O)/C=C(/C)CC/C=C(\C)C(O)CC1OC1(C)C` (stereo not drawn), the Activity in data set [1] is on record as 37%; in data set [4], 21%; in data set [3], “Non-toxic”.
